Experimental data reported in PubChem BioAssay.
Results filed as inconclusive are left out.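 How the source made its calls, unless noted: active means growth inhibition above 25% in both replicates, a cutoff set 3 SD above the mean; inconclusive means above 25% in only one replicate; inactive means the rest.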

What was measured:
[1] = OD615 S. cerevisiae growth inhibition, permissive medium, pilot counter-assay, permissive growth control for S. cerevisiae lifespan shortening project (AID 705); settings: OD615, 24 h, at 10 µM, active compounds read high
Method in brief: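 Timing: 24 h exposure, 30 °C / Material: Saccharomyces cerevisiae strain carrying genetically modified DeaD replicative-lifespan system / Signal: OD at 615 nm / Compound: 10 µM single dose, 0.25% DMSO / Medium: SC raffinose/galactose permissive medium / Evaluation: reduction in yeast growth (OD615)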

[2] = Restrictive medium S. cerevisiae growth inhibition, OD615, pilot screen of yeast lifespan reduction project, restrictive growth control (AID 706;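 active means growth inhibition above a set limit, 3 SD over mean compound inhibition, in both replicates, cut at about 43% in these data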;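 further: modified DeaD lifespan yeast strain shifted to restrictive glucose medium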); settings: OD615, 48 h, at 10 µM, active compounds read high
Method in brief: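 System: Engineered S. cerevisiae DeaD strain | Detection: OD615 | Buffer or medium: CSMM-D glucose medium | Doses: 10 µM compound, 0.25% DMSO | Timing: 4 h pre-growth plus 48 h compound exposure, 30 °C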

[3] = viability gain of MRP-1-high H69AR cells under doxorubicin, pilot screen, MRP-1 activator project, CellTiter-Glo, duplicate (AID 807;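 active means viability increase at or above a cutoff of the median across tested compounds plus 3 SD, cut at about 8.5% in these data, passing the limit was not always enough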;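 further: compound pretreatment 18-22 h then 72 h combined with doxorubicin; 0% = doxorubicin alone and 100% = vehicle without doxorubicin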); settings: H69AR viability with doxorubicin, CellTiter-Glo luminescence; at 10 µM; active compounds read high
[4] = growth suppression of beta-catenin knockout HCT116, pilot screen, human colon tumor cells (AID 823;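 active means cell viability at or below a set limit in both duplicate runs, the limit being the all-compound median minus 4 SD, cut at about 23% in these data, passing the limit was not always enough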;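 further: 0% = wells killed by 20 µM Hyamine and 100% = untreated DMSO cell wells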); settings: CellTiter-Glo, 60 h, at 10 µM, active compounds read low
[5] = growth suppression of PTEN-deleted HCT116, pilot screen, cell-based, HCT116 clonal line, CellTiter-Glo (AID 824;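 active means viability at or below 27.92% in each of two runs, the all-compound median minus 4 SD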;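 further: 0% = 20 µM Hyamine control and 100% = vehicle cell control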); settings: 60 h, at 10 µM, active compounds read low
[6] = inhibitors of the yeast RAM network, pilot screen, dse1pr::URA3 reporter, 5-FOA selection (AID 869;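 active means inhibition over a set limit, the all-compound mean plus 3 SD, in both replicate runs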;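 further: 0% = DMSO wells with no growth and 100% = 10 µM 1-NA-PP1 with full growth; RAM network block rescues cells from 5-FOA so hits raise OD615 growth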); settings: S. cerevisiae dse1pr::URA3 5-FOA growth, OD615, 2 d; at 10 µM; active compounds read high; strain carries analog-sensitive mutant Cbk1 kinase
[7] = RAM signaling pathway blockade in yeast – S. cerevisiae, Pdr1DBD-CYC8 efflux-inhibited sensitized strain, primary screen (AID 1298;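 active means RAM network inhibition above 8.4% in each of two replicates, 3 SD over the compound average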;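 further: 0% = DMSO untreated cells without growth and 100% = 10 µM 1-NA-PP1 full growth; higher means more yeast growth rescued from 5-FOA killing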); settings: S. cerevisiae cbk1-as DSE1-URA3 strain, 5-FOA growth OD615, 2 d; at 50 µM; active compounds read high

Fc1cccc(CSc2nc3ccncc3[nH]2)c1
inactive: growth inhibition [1] -13.4% | growth inhibition [2] -9.72% | viability increase [3] -0.81% | viability [4] 94.9% | viability [5] 79.7% | inhibition [6] 1.6% | RAM network inhibition [7] 7.53%

CCS(=O)(=O)N1CCN(c2cccc(C)c2C)CC1
inactive: growth inhibition [1] -12.4% | growth inhibition [2] -5.41% | viability increase [3] -1.48% | viability [4] 97.5% | viability [5] 89.3% | inhibition [6] 2.35% | RAM network inhibition [7] 4.29%

CCC(=O)N1C(C(=O)O)CSC1c1ccc(OC)cc1 (configuration not stated)
inactive: growth inhibition [1] -0.64% | growth inhibition [2] 6.29% | viability increase [3] -0.61% | viability [4] 98.1% | viability [5] 93.5% | inhibition [6] 1.16% | RAM network inhibition [7] 2.87%

Cc1ccc(-n2c(SCC(=O)Nc3nccs3)nc3c(c2=O)SCC3)cc1
inactive: growth inhibition [1] -10.3% | growth inhibition [2] -5.16% | viability increase [3] -6.87% | viability [4] 94.2% | viability [5] 92.2% | inhibition [6] 3.41% | RAM network inhibition [7] 6.62%

COc1ccc2cc(S(=O)(=O)N3CCOCC3)ccc2c1
inactive: growth inhibition [1] -11.2% | growth inhibition [2] -7.81% | viability increase [3] -1.77% | viability [4] 94.4% | viability [5] 99.2% | inhibition [6] 0.075% | RAM network inhibition [7] 1.03%

COCCNC(=O)CN(c1ccccc1OC)S(C)(=O)=O
inactive: growth inhibition [1] -6.76% | growth inhibition [2] 1.17% | viability increase [3] 0.7% | viability [4] 101% | viability [5] 101% | inhibition [6] 2.75% | RAM network inhibition [7] 0.67%

COc1cc(C(=O)Oc2ccccc2N)cc(OC)c1OC
inactive: growth inhibition [1] -19.6% | growth inhibition [2] 11.3% | viability increase [3] -2.84% | viability [4] 102% | viability [5] 96% | inhibition [6] -0.31% | RAM network inhibition [7] 1.19%

CCNc1nc(C)c2cc(Br)c(=O)n(CC)c2n1
inactive: growth inhibition [1] -2.64% | growth inhibition [2] -8.07% | viability increase [3] -6.29% | viability [4] 66.4% | viability [5] 64.6% | inhibition [6] 0.44% | RAM network inhibition [7] 7.93%

Cn1c(=O)[nH]c(=O)c2c1nc(N1CCN(c3ccccc3)CC1)n2CCSc1ncccn1
inactive: growth inhibition [1] -4.54% | growth inhibition [2] 7.86% | viability increase [3] -2.82% | viability [4] 93% | viability [5] 82.6% | inhibition [6] 0.42% | RAM network inhibition [7] 4.89%

Cn1ccnc1SCC(=O)c1cc2ccccc2o1
inactive: growth inhibition [1] -6.64% | growth inhibition [2] -0.315% | viability increase [3] -2.52% | viability [4] 95.7% | viability [5] 99.4% | inhibition [6] 0.57% | RAM network inhibition [7] 1.04%

CC(=O)c1ccc(Nc2cc(C)nc3nc(C)nn23)cc1
inactive: growth inhibition [1] -0.07% | growth inhibition [2] -9.04% | viability increase [3] -3.3% | viability [4] 103% | viability [5] 100% | inhibition [6] 0.72% | RAM network inhibition [7] -1.56%

COc1ccc(Br)cc1CNC(=O)C1CCC(=O)N1C(C)C (configuration not stated)
inactive: growth inhibition [1] 6.52% | growth inhibition [2] 4.42% | viability increase [3] -2.9% | viability [4] 91.7% | viability [5] 94.7% | inhibition [6] 1.99% | RAM network inhibition [7] 3.58%

CCN1CCN(CCCNC(=O)Cn2cc3c(n2)CCCC3)CC1
inactive: growth inhibition [1] -5.34% | growth inhibition [2] 0.355% | viability increase [3] -1.2% | viability [4] 108% | viability [5] 97.2% | inhibition [6] 0.945% | RAM network inhibition [7] 0.76%

CCCCNC(=O)CS(=O)Cc1nc(-c2cccc(Cl)c2)oc1C (configuration not stated)
inactive: growth inhibition [1] -2.86% | growth inhibition [2] 11.4% | viability increase [3] -0.78% | viability [4] 92.2% | viability [5] 97.3% | inhibition [6] 0.705% | RAM network inhibition [7] 6.02%

Cn1c(NC(=O)C2CCCO2)cc(=O)n(C)c1=O (configuration not stated)
inactive: growth inhibition [1] 0.76% | growth inhibition [2] 1.36% | viability increase [3] -0.7% | viability [4] 103% | viability [5] 99.8% | inhibition [6] 0.565% | RAM network inhibition [7] -0.47%

CCOC(=O)Cn1nc(C)c(-c2ccccc2)c1N
inactive: growth inhibition [1] -23.1% | growth inhibition [2] -5.69% | viability increase [3] -1.41% | viability [4] 97.4% | viability [5] 95.2% | inhibition [6] 1.26% | RAM network inhibition [7] 2.61%

COc1ccc(CN2CCN(C(=O)c3ccco3)CC2)cc1OCc1ccccc1
inactive: growth inhibition [1] -9.2% | growth inhibition [2] -18.8% | viability increase [3] -2.34% | viability [4] 88% | viability [5] 83.3% | inhibition [6] 0.95% | RAM network inhibition [7] 2.98%

O=C(NCc1cccs1)C1CCN(S(=O)(=O)c2cccc3cccnc23)CC1
inactive: growth inhibition [1] -3.73% | growth inhibition [2] -6.17% | viability increase [3] -0.65% | viability [4] 93% | viability [5] 90.7% | inhibition [6] -0.03% | RAM network inhibition [7] 1.45%

Cn1c(C(=O)NC2CCCC2)cc2c(=O)n(C)c3ccccc3c21
inactive: growth inhibition [1] -12.6% | growth inhibition [2] 3.59% | viability increase [3] -2.84% | viability [4] 84.3% | viability [5] 87.4% | inhibition [6] 1.21% | RAM network inhibition [7] 7.72%

COCCCN(C(=O)Cn1ncc2c(=O)oc3ccc(C)cc3c21)C(C)c1ccncc1 (configuration not stated)
inactive: growth inhibition [1] -16% | growth inhibition [2] -27.4% | viability increase [3] -1.85% | viability [4] 103% | viability [5] 98.3% | inhibition [6] 1.15% | RAM network inhibition [7] 0.85%

CS(=O)(=O)Nc1ccc2c3c(cccc13)CC2
inactive: growth inhibition [1] -15.4% | growth inhibition [2] -15.1% | viability increase [3] -1.25% | viability [4] 97.7% | viability [5] 90.1% | inhibition [6] 1.14% | RAM network inhibition [7] 7.52%

Cc1cc(C(F)(F)F)nc(NCc2ccc(F)cc2)n1
inactive: growth inhibition [1] -1.39% | growth inhibition [2] -13% | viability increase [3] -1.57% | viability [4] 90.5% | viability [5] 86.7% | inhibition [6] 1.39% | RAM network inhibition [7] 0.79%

O=C(Cn1ncc2c(=O)oc3ccccc3c21)NCC1COc2ccccc2O1 (configuration not stated)
inactive: growth inhibition [1] 4.09% | growth inhibition [2] -10.9% | viability increase [3] -1.36% | viability [4] 103% | viability [5] 98.2% | inhibition [6] 2.72% | RAM network inhibition [7] 3.56%

Cc1c(Br)cc(C(=O)N2CCCC2)c(C)c1C
inactive: growth inhibition [1] -12.7% | growth inhibition [2] -11.1% | viability increase [3] -2.86% | viability [4] 102% | viability [5] 98.9% | inhibition [6] 0.205% | RAM network inhibition [7] 3.08%

CCOC(=O)c1[nH]c2ccccc2c1NC(=O)CC(C)(C)C
inactive: growth inhibition [1] 5.14% | growth inhibition [2] -9.95% | viability increase [3] -3.69% | viability [4] 99.4% | viability [5] 96% | inhibition [6] 1.65% | RAM network inhibition [7] 1.45%

C=CCOc1cccc(C2c3c(oc4ccccc4c3=O)C(=O)N2c2ccccn2)c1 (configuration not stated)
inactive: growth inhibition [1] -8.5% | growth inhibition [2] -8.1% | viability increase [3] -4.17% | viability [4] 79.7% | viability [5] 81.6% | inhibition [6] 2.12% | RAM network inhibition [7] 9.18%

CCSc1nnc(NC(=O)CC)s1
inactive: growth inhibition [1] -14.2% | growth inhibition [2] -13.4% | viability increase [3] 1.42% | viability [4] 106% | viability [5] 99% | inhibition [6] 1.21% | RAM network inhibition [7] -0.32%

O=C(Cn1ncc2c1-c1ccccc1OC2)Nc1ccc(S(=O)(=O)N2CCCCC2)cc1
inactive: growth inhibition [1] 0.515% | growth inhibition [2] -5.21% | viability increase [3] -2.69% | viability [4] 90.7% | viability [5] 84.8% | inhibition [6] 0.655% | RAM network inhibition [7] 4.53%

CCCCN(C)c1nc(-c2ccco2)c2c(c1C#N)CC(C)(C)OC2
inactive: growth inhibition [1] -9.48% | growth inhibition [2] 0.09% | viability increase [3] -4.56% | viability [4] 96.3% | viability [5] 98.3% | inhibition [6] 1.63% | RAM network inhibition [7] -0.79%

CC(Nc1ncnc2nc[nH]c12)c1ccccc1 (configuration not stated)
inactive: growth inhibition [1] -8.48% | growth inhibition [2] 10.5% | viability increase [3] -1.31% | viability [4] 95.3% | viability [5] 88.9% | inhibition [6] 0.985% | RAM network inhibition [7] 4.02%

N#CC1=C2SCN(c3ccccc3)CN2C(=O)CC1c1c(Cl)cccc1Cl (configuration not stated)
inactive: growth inhibition [1] -3.85% | growth inhibition [2] 18.9% | viability increase [3] -7.7% | viability [4] 84.3% | viability [5] 93% | inhibition [6] 1.14% | RAM network inhibition [7] 4.42%

CCCc1cc(C(=O)NCC(C)C)no1
inactive: growth inhibition [1] -3.57% | growth inhibition [2] 13.8% | viability increase [3] 0.64% | viability [4] 109% | viability [5] 101% | inhibition [6] 1.85% | RAM network inhibition [7] 1.2%

CCOC(=O)c1c(C2CCN(C(=O)OCC)CC2)nc2ccccn12
inactive: growth inhibition [1] -9.71% | growth inhibition [2] -12.6% | viability increase [3] -1.79% | viability [4] 95.4% | viability [5] 88.7% | inhibition [6] 2.99% | RAM network inhibition [7] 2.43%

O=C(Nc1cccc(C(F)(F)F)c1)c1cnc2n(c1=O)CCS2
inactive: growth inhibition [1] -9.46% | growth inhibition [2] 5.56% | viability increase [3] 0.63% | viability [4] 108% | viability [5] 95.2% | inhibition [6] 2.6% | RAM network inhibition [7] 5.71%

COCCN1C(=O)c2oc3ccccc3c(=O)c2C1c1cccc(O)c1 (configuration not stated)
inactive: growth inhibition [1] -7% | growth inhibition [2] -8.97% | viability increase [3] -0.6% | viability [4] 107% | viability [5] 94.3% | inhibition [6] 1.1% | RAM network inhibition [7] 2.85%

Cc1ccc(NC(=O)c2c(O)c3ccccc3n(C)c2=O)nc1
inactive: growth inhibition [1] -3.92% | growth inhibition [2] 9.36% | viability increase [3] -5.52% | viability [4] 75.3% | viability [5] 70.2% | inhibition [6] 0.36% | RAM network inhibition [7] -1.46%
